Experimental data from the EternaBench riboswitch data.

Test system: MS2 coat protein
Assay: apparent Kd, MS2 coat protein; higher = weaker binding; RNA-MaP array; FMN 200 µM where present
Summary of the method: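 Designs were transcribed by stalled E. coli RNA polymerase on Illumina sequencing-chip clusters. They were titrated with SNAP-549-labelled MS2 coat protein from 0.7 or 1.5 nM, doubling to 3 µM, without and then with constant ligand. Buffer: 100 mM Tris-HCl pH 7.5, 80 mM KCl, 4 mM MgCl2, BSA, DTT, yeast tRNA, Tween-20. Green signal was normalised to red-channel RNA signal and control-cluster median Fmax. Apparent Kd is the median of filtered per-cluster binding-curve fits.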

[1] = designed as: OFF switch for flavin mononucleotide, no ligand
[2] = ligand present: flavin mononucleotide, designed as: OFF switch for flavin mononucleotide
[3] = designed as: ON switch for flavin mononucleotide, no ligand
[4] = ligand present: flavin mononucleotide, designed as: ON switch for flavin mononucleotide

Sequence	apparent Kd [1] [nM]	apparent Kd [2] [nM]	apparent Kd [3] [nM]	apparent Kd [4] [nM]
UGCUAGUCAGGAUAUACGAACAUGUCGCCAGAUGUCAAGGUACAUGAGGAUCACCCAUGUAGAAGGGACUAGAA	39.2	107	–	–
UGGAGGUCAGGAUAUGCAUGGCGGGACUUGCGUCGUGGCGUGCAGAAGGGACAUGAGGAUCACCCAUGUGGAGU	112	77.4	–	–
UGGAUGGUAUGAGGAUAUGCGCGCGAAACGCGCGCAGAAGGCAUGUCAAUAGACAUGAGGAUCACCCAUGUAUUAUCCAUCCAC	–	–	192	13
UGGAUGGUAUGAGGAUAUGCGCGCGAAACGCGCGCAGAAGGCGUGUCAAUAGACAUGAGGAUCACCCAUGUAUUAUCCAUCCAA	–	–	130	12.3
UGGCUACAUGAGGAUCACCCAUGUCAGGAUAUGCCGUCGGCUUGCGUUCGUCGUUCGGGUAGAAGGGACUGCGG	85.3	106	–	–
UGGGACGUCGUAGGAUAUGUAGGAUAUUCCUACAUGAGGAUCACCCAUGUUGACAUGGAAGAAGGACAGAAGGACGAUGUCCAU	–	–	211	4.78
UGGUAACAUGAGGAUCACCCAUGUCAAAUGAAUCGAGGAUAUGGGAAUUAACAACACAAACUAGAAGGCGAAUUUG	–	–	303	247
UGGUACAUGGGAGGAUAUCAUGUGAGAACAUGAGGAUCACCCAUGUCGAUGGAGACAUCGGAGAUUGAGAAGGCCCAUGUACCU	–	–	1210	63.8
UGGUACAUGGGAGGAUAUGGGUUGAUAACAUGAGGAUCACCCAUGUUAAAUAUGGCGAGAGCCAACUAGAAGGCCCAUGUACCU	–	–	594	38.8
UGGUACUACGGAGGAUAUCAUGUAUAUACAUGAGGAUCACCCAUGUCGUACGAGAGUACGGAGAUUGAGAAGGCCGUAGUACCU	–	–	38.7	16.2
UGGUACUAGGGAGGAUAUGGGAAAAUACAUGAGGAUCACCCAUGUUUAAGAAUGCCGAGAGGCAACUAGAAGGCCCUAGUACCU	–	–	16.2	5.26
UGGUACUAGGGAGGAUAUGGGAACAUACAUGAGGAUCACCCAUGUUUAAGAAUGCCGAGAGGCAACUAGAAGGCCCUAGUACCU	–	–	15.7	4.96
UGGUACUAGGGAGGAUAUGGGAAGAUACAUGAGGAUCACCCAUGUCUAAGAAUGCCGAGAGGCAACUAGAAGGCCCUAGUACCU	–	–	98.3	496
UGGUACUAGGGAGGAUAUGGGAAGAUACAUGAGGAUCACCCAUGUUUAAGAAUCCCGAGAGGCAACUAGAAGGCCCUAGUACCU	–	–	8.08	6.96
UGGUACUAGGGAGGAUAUGGGAAGAUACAUGAGGAUCACCCAUGUUUAAGAAUGCAGAGAGGCAACUAGAAGGCCCUAGUACCU	–	–	324	18.7
UGGUACUAGGGAGGAUAUGGGAAGAUACAUGAGGAUCACCCAUGUUUAAGAAUGCCGAUAGGCAACUAGAAGGCCCUAGUACCU	–	–	406	18.7
UGGUACUAGGGAGGAUAUGGGAAGAUACAUGAGGAUCACCCAUGUUUAAGAAUGCCUAGAGGCAACUAGAAGGCCCUAGUACCU	–	–	393	19.1
UGGUACUAGGGAGGAUAUGGGAAGAUACAUGAGGAUCACCCAUGUUUAAGAAUUCCGAGAGGCAACUAGAAGGCCCUAGUACCU	–	–	35.7	13
UGGUACUAGGGAGGAUAUGGGAAGCUACAUGAGGAUCACCCAUGUUUAAGAAUGCCGAGAGGCAACUAGAAGGCCCUAGUACCU	–	–	30.2	5.56
UGGUACUAGGGAGGAUAUGGGACGAUACAUGAGGAUCACCCAUGUUUAAGAAUGCCGAGAGGCAACUAGAAGGCCCUAGUACCU	–	–	494	21.7
UGGUACUAGGUAGGAUAUGGGAAGAUACAUGAGGAUCACCCAUGUUUAAGAAUGCCGAGAGGCAACUAGAAGGCCCUAGUACCU	–	–	652	78.9
UGGUACUCGGGAGGAUAUGGGAAGAUACAUGAGGAUCACCCAUGUUUAAGAAUGCCGAGAGGCAACUAGAAGGCCCUAGUACCU	–	–	457	23.4
UGGUACUUCGGAGGAUAUCAUGUAGAUACAUGAGGAUCACCCAUGUCGUACGAGAGUACGGAGAUUGAGAAGGCCGAAGUACCU	–	–	31.2	16
UGGUCAACAUCAGGAUAUUAACAUGGGCUACACUAAGAAGGGAUAAUGAAAUACGAACUAAACGCACAUGAGGAUCACCCAUGU	–	–	34.4	25
UGGUCAUCAUCAGGAUAUUAACGUGGGCUACAUUAAGAAGGGAUAGUGGGAGAGGAUGUGAAACAUGAGGAUCACCCAUGUUGU	–	–	13.3	10.6
UGGUGACGUUUCUUCUCGACAUGAGGAUCACCCAUGUAGACAGAGGAUAUCCGAGUUGCCAAUAUGGAGAAGGCUGACUGCGAA	6.6	8.32	–	–
UGGUGGUAGCAGGAUAUGCUUGUUGUGUAGUUUGCAGAAGGGCUAACAUGAGGAUCACCCAUGUAAGAGGUGUU	331	162	–	–

Sequence	apparent Kd [1] [nM]	apparent Kd [2] [nM]	apparent Kd [3] [nM]	apparent Kd [4] [nM]
UGGUUCCUGCAGAAGGUGUAGGCGACUUGCUUGCAAGGAUAUGCACAUGAGGAUCACCCAUGUAGCUAAAAGUUUGCAACGUGG	12.8	65.1	–	–
UGGUUGUCAGGAUAUACGUUUUUUAACUUUUGUUUUAUAUUGUAGAAGGGACAUGAGGAUCACCCAUGUUACGU	25.2	27.1	–	–
UGGUUUGGGCUAGAUGCACAGACAUGAGGAUCACCCAUGUCUGAGGAUAUGCGUCAACAUAGGCAGCAGAAGGCAGACACUCGC	15	22.2	–	–
UGUAACUAGUAAGGAUAUACUAUUGAUUUAAUAGUAGAAGGUACAGUCUUUUGUAUAUCAUGUUUACAUGAGGAUCACCCAUGU	–	–	10.4	7.77
UGUAUGGACAGAGGAUAUACAGAUAGGAUCUACUAUCAAACAGUCCUAACAUGAGGAUCACCCAUGUAGAAGGCUGUCCAUACU	20.6	82.1	–	–
UGUAUGGACAGAGGAUAUACAGAUAGGAUCUACUAUCAAACAGUCCUGACAUGAGGAUCACCCAUGUAGAAGGCUGUCCAUACU	22.8	105	–	–
UGUAUGGACAGAGGAUAUGCCGAUAGGAUCUAUUAUCGAAGAAUCCUCACAUGAGGAUCACCCAUGUAGAAGGCUGUCCAUACU	9.32	35.8	–	–
UGUCCAUAGCAGAAGGACAUGAAUACAUGAGAAAACAUGAGGAUCACCCAUGUAGGAUAUGCUAUGGACUAAGAGCGAAAGCUC	12.2	91.9	–	–
UGUCGGAGCAGAGGAUAUACAUGAGGAUCACCCAUGUAAUAAGAUCAAGCCUGGAAACAGGCAAUGUAGAAGGCUGCUCCGACA	34	422	–	–
UGUCGGAGCAGAGGAUAUUACAUGAGGAUCACCCAUGUAAUAAAUGGAAGCUGGAAACAGCAAUGUAAGAAGGCUGCUCCGACA	17.4	47.9	–	–
UGUCGGAGCAGAGGAUAUUACAUGAGGAUCACCCAUGUAGGAACCAAUAGCUGGAAACAGCAAUGUAAGAAGGCUGCUCCGACA	19.6	267	–	–
UGUCGGAGCAGAGGAUAUUACAUGAGGAUCACCCAUGUAUGAACCAAUAGCUGGAAACAGCAAUAUAAGAAGGCUGCUCCGACA	5.59	5.48	–	–
UGUCGGAGCAGAGGAUAUUACAUGAGGAUCACCCAUGUAUGAACCAAUAGCUGGAAACAGCAAUGUAAGAAGGCUGAUCCGACA	11.1	146	–	–
UGUCGGAGCAGAGGAUAUUACAUGAGGAUCACCCAUGUAUGAACCAAUAGCUGGAAACAGCAAUGUAAGAAGGCUGCUCCAACA	12.3	149	–	–
UGUCGGAGCAGAGGAUAUUACAUGAGGAUCACCCAUGUAUGAACCAAUAGCUGGAAACAGCAAUGUAAGAAGGCUGCUCCCACA	12	138	–	–
UGUCGGAGCAGAGGAUAUUACAUGAGGAUCACCCAUGUAUGAACCAAUAGCUGGAAACAGCAAUGUAAGAAGGCUGGUCCGACA	12.4	143	–	–
UGUCGGAGCAGAGGAUAUUACAUGAGGAUCACCCAUGUAUGAACCAAUAGGUGGAAACAGCAAUGUAAGAAGGCUGCUCCGACA	178	481	–	–
UGUCGGAGCAUAGGAUAUUACAUGAGGAUCACCCAUGUAUGAACCAAUAGCUGGAAACAGCAAUGUAAGAAGGCUGCUCCGACA	5.16	8.98	–	–
UGUCGGCGCAGAGGAUAUUACAUGAGGAUCACCCAUGUAUGAACCAAUAGCUGGAAACAGCAAUGUAAGAAGGCUGCUCCGACA	12.5	154	–	–
UGUCUAUUUGAAGGAUAUCUAAGCAUAAACCGGAGAGAAGGUCAAUUAUACAUGAGGAUCACCCAUGUUGAGAUUGAUGGGUUU	16.2	18.4	–	–
UGUCUGAUCUAAUAACAUGAGGAUCACCCAUGUGUUCACAACUAGGAUAUCGAUUAUUAAAACGUCGAGAAGGAGUAUACAUUA	34.5	43.6	–	–
UGUGCCUCGAGAGGAUAUACAUGAGGAUCACCCAUGUAAGUAGAGGUGGAAACACCUCUACAAAUGUAGAAGGCUCGAGGCACA	20.6	58.3	–	–
UGUGCGUCAGGAUAUUCUACUUAUUACAUGAGGAUCACCCAUGUGUAUGUACAAGGGUGUGAAGAAGGGACUUGUC	935	305	–	–
UGUGCUGAAGGAUAUGCGUAAGCUCGGUGACGAGCAGGUCUACAUGAGGAUCACCCAUGUAGAAGGUCAGUACU	15.8	16	–	–
UGUGGACAUGAGGAUCACCCAUGUGAGGAUAUGGUCUGGAUACACUUGAGCUCGGCAUCCAGAAGGCGCGUGGC	85.9	71.4	–	–
UGUGUCAUCGAGAAGGCCUCAACAUGAGGAUCACCCAUGUUGUAAUAUGGGAGGAUAUCGAUGAUACAGCUACGUUUCGUAGCG	–	–	19.8	5.56
UGUGUGAGACAGGAUAUGCCGGUUGUGUUACUGGUAGAAGGGUCUACAUGAGGAUCACCCAUGUGGCCGGCCGG	152	154	–	–
